In brackets after ≈: the same amount, converted by molar mass. Activity calls are given as the source filed them. The rule behind the calls is not given here.
Assays:
[1] = Inhibition of PI3K
[2] = molecular target: Serine/threonine-protein kinase mTOR (Homo sapiens) (UniProt P42345); test: Inhibition of mTOR
[3] = Stability in rat plasma assessed as compound remaining after 5 mins relative to basal level; format: ADME, cell-free; conditions: read-out: Stability
Procedure, shortened: (§1)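 Compound was incubated in heparinized plasma at 37 °C for 2 h. Samples taken at various time points were quenched with acetonitrile, dried under nitrogen and reconstituted in methanol/water 20:80. Intact compound was quantified by LC/MS.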

[4] = Stability in rat plasma assessed as compound remaining after 15 mins relative to basal level; format: ADME, cell-free; conditions: read-out: Stability; procedure, shortened: as §1
[5] = Stability in rat plasma assessed as compound remaining after 30 mins relative to basal level; format: ADME, cell-free; conditions: read-out: Stability; procedure, shortened: as §1
[6] = Stability in rat plasma assessed as compound remaining after 60 mins relative to basal level; format: ADME, cell-free; conditions: read-out: Stability; procedure, shortened: as §1
[7] = Stability in rat plasma assessed as compound remaining after 90 mins relative to basal level; format: ADME, cell-free; conditions: read-out: Stability; procedure, shortened: as §1
[8] = Stability in rat plasma assessed as compound remaining after 120 mins relative to basal level; format: ADME, cell-free; conditions: read-out: Stability; procedure, shortened: as §1
[9] = Stability in mouse plasma assessed as compound remaining after 5 mins relative to basal level; format: ADME, cell-free; conditions: read-out: Stability; procedure, shortened: as §1
[10] = Stability in mouse plasma assessed as compound remaining after 15 mins relative to basal level; format: ADME, cell-free; conditions: read-out: Stability; procedure, shortened: as §1
[11] = Stability in mouse plasma assessed as compound remaining after 30 mins relative to basal level; format: ADME, cell-free; conditions: read-out: Stability; procedure, shortened: as §1
[12] = Stability in mouse plasma assessed as compound remaining after 60 mins relative to basal level; format: ADME, cell-free; conditions: read-out: Stability; procedure, shortened: as §1
[13] = Stability in mouse plasma assessed as compound remaining after 90 mins relative to basal level; format: ADME, cell-free; conditions: read-out: Stability; procedure, shortened: as §1
[14] = Stability in mouse plasma assessed as compound remaining after 120 mins relative to basal level; format: ADME, cell-free; conditions: read-out: Stability; procedure, shortened: as §1
[15] = test system: Plasma; test: Stability in mouse plasma in presence of esterase inhibitor sodium fluoride; format: ADME, cell-free
Procedure, shortened: (§2)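 Compound was incubated in nude mouse plasma or whole blood at 37 °C for 2 h, with heparin or sodium fluoride/EDTA as anticoagulant. Time-point samples were quenched with acetonitrile, dried, reconstituted and analysed by LC/MS for parent and hydrolysis products.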

[16] = Stability in nude mouse whole blood assessed as rapamycin formation; format: ADME, tissue-based; procedure, shortened: as §2
[17] = Stability in nude mouse whole blood assessed as release of (4S,4aR,6aS,7S,9aR,E)-1-(((3-(dimethylamino)propyl)(methyl)amino)methylene)-7,11-dihydroxy-4-(methoxymethyl)-4a-methyl-2,10-dioxo-1,2,4,4a,5,6,6a,7,8,9,9a,10-dodecahydroindeno[4,5-h]isochromen-5-yl hydrogen carbonate; format: ADME, tissue-based; procedure, shortened: as §2
[18] = Stability in nude mouse whole blood assessed as 8-((4S,4aR,6aS,7S,9aR,E)-5-(carboxyoxy)-1-(((3-(dimethylamino)propyl)(methyl)amino)methylene)-11-hydroxy-4-(methoxymethyl)-4a-methyl-2,10-dioxo-1,2,4,4a,5,6,6a,7,8,9,9a,10-dodecahydroindeno[4,5-h]isochromen-7-yloxy)-8-oxooctanoic acid formation; format: ADME, tissue-based; procedure, shortened: as §2
[19] = Stability in nude mouse liver microsomes assessed as compound remaining after 30 mins; format: ADME, Microsome; conditions: read-out: Stability
Procedure, shortened: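 Female nude mouse liver microsomes were incubated with compound for 30 min at 37 °C, with NADPH dependence examined. Remaining parent and hydrolysis products were measured.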

[20] = Stability in human liver microsomes assessed as compound remaining after 30 mins; format: ADME, Microsome; conditions: read-out: Stability
Procedure, shortened: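 Compound (10 μM) was incubated with human liver microsomes (1 mg/mL) at 37 °C for 30 min, alongside buffer (pH 7.4) and boiled-microsome controls. NADPH dependence was examined. Reactions were quenched with 3 volumes of cold acetonitrile.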

[21] = test system: U-87MG ATCC; test: Antitumor activity against human U87MG cells xenografted in nude mouse assessed as tumor growth inhibition at 3 mg/kg, iv once weekly; format: functional, organism-based; set-up: dose 3 mg/kg
Procedure, shortened: (§3)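 U87MG glioma xenografts in nude mice were staged and randomized (n = 10). Dosing was iv once weekly in D5W (days 0, 6 or days 0, 6, 13), with vehicle controls. Tumor volume was measured twice weekly.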

[22] = Solubility in water; format: physicochemical
[23] = test system: U-87MG ATCC; test: Antitumor activity against human U87MG cells xenografted in nude mouse assessed as tumor growth inhibition administered iv once weekly; format: functional; procedure, shortened: as §3
[24] = test system: U-87MG ATCC; test: Antitumor activity against human U87MG cells xenografted in nude mouse assessed as tumor growth inhibition at 5 mg/kg, iv once weekly; format: functional, organism-based; set-up: dose 5 mg/kg; procedure, shortened: as §3
[25] = test system: U-87MG ATCC; test: Antitumor activity against human U87MG cells xenografted in nude mouse assessed as inhibition of AKT S473 phosphorylation at 15 mg/kg, iv administered as single dose measured after 2 hrs; format: functional, organism-based; set-up: dose 15 mg/kg
Procedure, shortened: (§4)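 Nude mice bearing U87MG tumors got a single iv dose. Tumors were excised 2 h later and analysed by Western blot for phosphoproteins (AKT S473, T308) against vehicle-treated controls.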

[26] = test system: U-87MG ATCC; test: Antitumor activity against human U87MG cells xenografted in nude mouse assessed as inhibition of AKT T308 phosphorylation at 15 mg/kg, iv administered as single dose measured after 2 hrs; format: functional, organism-based; set-up: dose 15 mg/kg; procedure, shortened: as §4
[27] = test system: U-87MG ATCC; test: Antitumor activity against human U87MG cells xenografted in nude mouse assessed as inhibition of S6K phosphorylation at 15 mg/kg, iv administered as single dose measured after 2 hrs; format: functional, organism-based; set-up: dose 15 mg/kg
[28] = test system: HT-29; test: Antitumor activity against human HT-29 cells xenografted in nude mouse assessed as tumor growth inhibition at 15 mg/kg, iv once weekly; format: functional, organism-based; set-up: dose 15 mg/kg
Procedure, shortened: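 Nude mice bearing HT29 colon xenografts were randomized into groups (n = 10) and dosed iv once weekly. Agents were in 5% dextrose in water, or in 4% ethanol/5% polysorbate 80/5% PEG400 for the rapamycin-type agent. Tumor growth was monitored against vehicle.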

[29] = species: Homo sapiens; test: Stability in human plasma assessed as compound remaining after 5 mins relative to basal level
[30] = species: Homo sapiens; test: Stability in human plasma assessed as compound remaining after 15 mins relative to basal level
[31] = species: Homo sapiens; test: Stability in human plasma assessed as compound remaining after 30 mins relative to basal level
[32] = species: Homo sapiens; test: Stability in human plasma assessed as compound remaining after 60 mins relative to basal level
[33] = species: Homo sapiens; test: Stability in human plasma assessed as compound remaining after 90 mins relative to basal level
[34] = species: Homo sapiens; test: Stability in human plasma assessed as compound remaining after 120 mins relative to basal level
[35] = test system: A498; test: Antitumor activity against human A498 cells xenografted in nude mouse assessed as tumor growth inhibition at 30 mg/kg, iv once weekly

Structure (SMILES): COC[C@H]1OC(=O)/C(=C\N(C)CCCN(C)C)C2=C(O)C(=O)C3=C([C@H](OC(C)=O)C[C@]4(C)[C@@H](OC(=O)CCCCCCC(=O)O[C@@H]5CC[C@@H](C[C@@H](C)[C@@H]6CC(=O)[C@H](C)/C=C(\C)[C@@H](O)[C@@H](OC)C(=O)[C@H](C)C[C@H](C)/C=C/C=C/C=C(\C)[C@@H](OC)C[C@@H]7CC[C@@H](C)[C@@](O)(O7)C(=O)C(=O)N7CCCC[C@H]7C(=O)O6)C[C@H]5OC)CC[C@@H]34)[C@]21C
- inhibition [1]: inactive
- inhibition [2]: inactive
- remaining at 5 min [3]: 91%
- remaining at 0.25 h [4]: 80%
- remaining at 0.5 h [5]: 71%
- remaining at 1 h [6]: 64%
- remaining at 1.5 h [7]: 53%
- remaining at 2 h [8]: 46%
- remaining at 5 min [9]: 53%
- remaining at 0.25 h [10]: 39%
- remaining at 0.5 h [11]: 18%
- remaining at 1 h [12]: 13%
- remaining at 1.5 h [13]: 10%
- remaining at 2 h [14]: 8%
- Stability [15]: Stable
- Stability [16]: Unstable
- Stability [17]: Stable
- Stability [18]: Unstable
- remaining at 0.5 h [19]: ≥ 50%
- remaining at 0.5 h [20]: ≥ 50%
- Activity [21]: Active
- solubility ([22]; buffer): Soluble
- solubility ([22]; water, read-out: solubility): 460 µg/mL (≈ 288 µM)
- Activity [23]: Dose-dependent effect
- Activity [24]: Active
- Activity [25]: Active
- Activity [26]: Active
- Activity [27]: Active
- Activity [28]: Active
- remaining at 5 min [29]: 86%
- remaining at 0.25 h [30]: 93%
- remaining at 0.5 h [31]: 91%
- remaining at 1 h [32]: 83%
- remaining at 1.5 h [33]: 82%
- remaining at 2 h [34]: 83%
- Activity [35]: Active

From ChEMBL document CHEMBL1156776, “Hybrid inhibitors of phosphatidylinositol 3-kinase (PI3K) and the mammalian target of rapamycin (mTOR): design, synthesis, and superior antitumor activity of novel wortmannin-rapamycin conjugates” (J Med Chem, 2010)
